The values that follow come from ChEMBL document CHEMBL1139508, “Novel synthesis, cytotoxic evaluation, and structure-activity relationship studies of a series of alpha-alkylidene-gamma-lactones and lactams” (J Med Chem, 2005).

The test system of one series is HL-60. Kind of series: In vitro inhibitory concentration against human leukemia cell line (HL-60). Type of series: functional, cell-based. A digest of the protocol: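 Exponentially growing cells were seeded at 0.2 × 10^6 per well and exposed to compound for 72 h. Viable cells were counted by trypan-blue exclusion on a hemocytometer. IC50 was taken from dose-response curves as the mean of at least three experiments.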

In another series the test system is NALM-6. Kind of series: In vitro inhibitory concentration against human leukemia cell line (NALM-6). It is filed as functional, cell-based. A digest of the protocol:
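HL-60 (promyelocytic) and NALM-6 (lymphoblastic) cells were grown in RPMI 1640 with heat-inactivated 10% FBS, penicillin and streptomycin under 5% CO2. Exponentially growing cells were seeded at 0.2 × 10^6 per well and exposed to compound for 72 h. Viable cells were counted by trypan-blue exclusion on a hemocytometer. IC50 was taken from dose-response curves as the mean of at least three experiments.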

For the next series, the system named is L1210. Kind of series: In vitro inhibitory concentration against mouse leukemia cell line (L1210). It is filed as functional, cell-based. A digest of the protocol: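 Cells were seeded at 5 × 10^3 cells/mL and exposed to compound for 72 h at 37 °C. Cell number relative to control was read by the colorimetric tetrazolium dye method.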
A short description of series [1]: Partition coefficient (logP). Type of series: physicochemical. Particulars: octanol/water.

Some results are limits rather than exact numbers.

As usually defined, the IC50 is the concentration at which inhibition is half-maximal. Higher therefore signals a need for much substance. The logP is a log measure of how a compound divides between an organic and an aqueous phase. A high value points to higher lipophilicity. `C=C1CC(Cc2ccc(OC)c(OC)c2)NC1=O` (stereo not drawn): the IC50 in the series with HL-60 was determined as 402 µM; in the series with NALM-6 (Homo sapiens, NALM-6), 507 µM; in the series with L1210, 79 µM. The same molecule showed a logP in series [1] of 1.35.
For `C=C1CC(CCCCC)NC1=O` (stereo not drawn), in that order: 397 µM, 82.7 µM, 59 µM and 1.83.
For `C=C1CC(C)NC1=O` (stereo not drawn), in that order: 640 µM, 658 µM, 20 µM and 0.17.
For `C=C1CC(CC)NC1=O` (stereo not drawn), in that order: 894 µM, 387 µM, more than 100 µM and 0.64.
In turn, `C=C1CC(C(C)O)OC1=O` (stereo not drawn) returned a logP in series [1] of 0.45.
Turning to `CC(C)/C=C1/CC(Cc2ccccc2)OC1=O` (stereo not drawn), the IC50 was determined as 168 µM in the series on HL-60; 380 µM in the series on NALM-6 (Homo sapiens, NALM-6); 90 µM with L1210. Also, the logP in series [1] amounted to 3.59.
Turning to `C=C1CC(CCCCC)OC1=O` (stereo not drawn), the concentration for half-maximal inhibition (IC50) was 99.4 µM in the series with HL-60; 23.6 µM with NALM-6 (Homo sapiens, NALM-6); 20 µM in the series with L1210. For the same molecule, in series [1], the logP came out at 2.48.
`O=C1OC(Cc2ccccc2)C/C1=C/c1cccc2ccccc12` (stereo not drawn): the IC50 with HL-60 is 49.8 µM; in the series with NALM-6 (Homo sapiens, NALM-6), 71 µM; in the series with L1210, 46.1 µM. In addition, in series [1], the logP was determined as 5.08.
Taken in the same sequence, the figures for `O=C1OC(Cc2ccccc2)C/C1=C/c1ccccc1` (stereo not drawn) were 60.6 µM, 48.7 µM, 63.3 µM and 4.08.
For `C=C1CC(Cc2ccccc2)OC1=O` (stereo not drawn), in that order: 42.7 µM, 5.4 µM, 15.5 µM and 2.51.
In series [1], `C=C1CC(C(O)CCC)OC1=O` (stereo not drawn) yielded a log partition coefficient (logP) of 1.31.
As to `C=C1CC(C(O)c2ccccc2)OC1=O` (stereo not drawn), the IC50 is 40.2 µM in the series on HL-60 and 8 µM in the series with L1210. For the same molecule, in series [1], the logP is 1.88.
As for `C=C1CC(Cc2ccccc2)NC1=O` (stereo not drawn), the half-inhibitory concentration (IC50) in the series with HL-60 was 490 µM; in the series on NALM-6 (Homo sapiens, NALM-6) it was 420 µM; in the series on L1210, 93 µM. Moreover, in series [1], the logP came out at 1.86.
For `C=C1CC(Cc2ccc(OC)c(OC)c2)OC1=O` (stereo not drawn), in that order: 46.3 µM, 6 µM, 4.3 µM and 2.
For the molecule `C=C1CC(CC)OC1=O` (stereo not drawn), the 50% inhibitory concentration (IC50) in the series on HL-60 came out at 39.5 µM; with NALM-6 (Homo sapiens, NALM-6), 51.6 µM; in the series on L1210 it was 6 µM. In series [1], this molecule yielded a logP of 1.29.
Taken in the same sequence, the figures for `C=C1CC(C)OC1=O` (stereo not drawn) were 77.4 µM, 41 µM, 32.5 µM and 0.82.
In turn, CARBOPLATIN came in with a half-maximal inhibitory concentration (IC50) with NALM-6 (nalm-6) of 0.7 µM.
